# In ChEMBL document CHEMBL2169850, “3,6-bis(3-alkylguanidino)acridines as DNA-intercalating antitumor agents” (Eur J Med Chem, 2012):
# Active and inactive are the calls of the source. The calls are words filed in the database; no cut-off is given here.
# Legend:
# HL-60 [1] = assay: Drug uptake in human HL60 cells with necrotic morphology at 50 uM incubated for 18 hrs by fluorescence microscopy; format: ADME, cell-based; settings: hl-60, 18 h
# Method in brief: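 HL-60 cells were treated with 50 µM compound for 18 h, washed with PBS, resuspended in HBSS and mounted as native slides. Cells were imaged by inverted fluorescence microscopy at 40×, with excitation 360/40 and emission 470/40. The fluorescence channel was merged with brightfield images.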
# HL-60 [2] = assay: Cell cycle arrest in human HL60 cells assessed as accumulation at G2/M phase at 25 uM incubated for 72 hrs by flow cytometry (reference value: 12.68 +/- 3.21%); format: functional
# HL-60 [3] = assay: Cell cycle arrest in human HL60 cells assessed as accumulation at G2/M phase at 15 uM incubated for 72 hrs by flow cytometry (reference value: 12.68 +/- 3.21%); format: functional
# HL-60 [4] = assay: Cell cycle arrest in human HL60 cells assessed as accumulation at G2/M phase at 25 uM incubated for 48 hrs by flow cytometry (reference value: 16.42 +/- 1.03%); format: functional
# HL-60 [5] = assay: Cell cycle arrest in human HL60 cells assessed as accumulation at G2/M phase at 15 uM incubated for 48 hrs by flow cytometry (reference value: 16.42 +/- 1.03%); format: functional
# HL-60 [6] = assay: Cell cycle arrest in human HL60 cells assessed as accumulation at G2/M phase at 5 uM incubated for 48 hrs by flow cytometry (reference value: 16.42 +/- 1.03%); format: functional
# HL-60 [7] = assay: Cell cycle arrest in human HL60 cells assessed as accumulation at G2/M phase at 15 uM incubated for 24 hrs by flow cytometry (reference value: 19.62 +/- 0.96%); format: functional
# HL-60 [8] = assay: Cell cycle arrest in human HL60 cells assessed as accumulation at G2/M phase at 5 uM incubated for 24 hrs by flow cytometry (reference value: 19.62 +/- 0.96%); format: functional
# HL-60 [9] = assay: Cell cycle arrest in human HL60 cells assessed as accumulation at S phase at 15 uM incubated for 72 hrs by flow cytometry (reference value: 40.30 +/- 3.15%); format: functional
# HL-60 [10] = assay: Cell cycle arrest in human HL60 cells assessed as accumulation at S phase at 25 uM incubated for 48 hrs by flow cytometry (reference value: 45.29 +/- 1.23%); format: functional
# HL-60 [11] = assay: Cell cycle arrest in human HL60 cells assessed as accumulation at S phase at 15 uM incubated for 48 hrs by flow cytometry (reference value: 45.29 +/- 1.23%); format: functional
# HL-60 [12] = assay: Cell cycle arrest in human HL60 cells assessed as accumulation at S phase at 15 uM incubated for 24 hrs by flow cytometry (reference value: 44.41 +/- 0.77%); format: functional
# HL-60 [13] = assay: Cell cycle arrest in human HL60 cells assessed as accumulation at G1 phase at 5 uM incubated for 72 hrs by flow cytometry (reference value: 47.02 +/- 6.19%); format: functional
# HL-60 [14] = assay: Cell cycle arrest in human HL60 cells assessed as accumulation at G1 phase at 25 uM incubated for 48 hrs by flow cytometry (reference value: 38.29 +/- 0.22%); format: functional
# HL-60 [15] = assay: Cell cycle arrest in human HL60 cells assessed as accumulation at G1 phase at 15 uM incubated for 48 hrs by flow cytometry (reference value: 38.29 +/- 0.22%); format: functional
# HL-60 [16] = assay: Cell cycle arrest in human HL60 cells assessed as accumulation at G1 phase at 15 uM incubated for 24 hrs by flow cytometry (reference value: 35.96 +/- 1.63%); format: functional
# HL-60 [17] = assay: Antiproliferative activity against human HL60 cells assessed as cell number at 15 uM incubated for 72 hrs by Coulter counting method; format: functional
# Method in brief: (§1)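 HL-60 cells in RPMI with 10% heat-inactivated FCS, antibiotics and amphotericin, 37 °C, 5% CO2, seeded in 60 mm dishes. Compound added at 5, 15 or 25 µM for 24, 48 or 72 h. Absolute cell counts taken by Coulter counter and expressed as percentage of untreated control. Mean ± SD of at least three independent experiments; one-way ANOVA with Tukey test, p < 0.05.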
# HL-60 [18] = assay: Antiproliferative activity against human HL60 cells assessed as cell number at 5 uM incubated for 72 hrs by Coulter counting method; format: functional; method in brief: as §1
# HL-60 [19] = assay: Antiproliferative activity against human HL60 cells assessed as cell number at 15 uM incubated for 48 hrs by Coulter counting method; format: functional; method in brief: as §1
# HL-60 [20] = assay: Antiproliferative activity against human HL60 cells assessed as cell number at 25 uM incubated for 24 hrs by Coulter counting method; format: functional; method in brief: as §1
# Nucleic Acid [21] = assay: Binding affinity to Escherichia coli pUC19 DNA assessed as reduction in DNA mobility to 5 to 80 uM by EMSA; format: nucleic-acid assay
# Method in brief: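 Supercoiled pUC19 plasmid incubated with compound at 5, 20, 40, 60 or 80 µM. Native agarose gel electrophoresis run with no ethidium bromide in the gel; band mobility was then read.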
# Nucleic Acid [22] = assay: Binding affinity to calf thymus DNA at 6.5 uM by CD spectroscopy; format: nucleic-acid assay; settings: Bos taurus
# Method in brief: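 CD spectra were recorded in 1 mm quartz cuvettes in 0.01 M Tris, pH 7.4, with 6.52 µM compound and ctDNA. Each spectrum is the mean of three scans after buffer background subtraction.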
# Nucleic Acid [23] = assay: Binding affinity to calf thymus DNA at 11 to 58 uM by LD spectroscopy; format: nucleic-acid assay; settings: Bos taurus
# Method in brief: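 Flow LD spectra were recorded in a Couette cell (1 mm path) from 210 to 550 nm at 25 °C in 10 mM Tris. ctDNA was modified by compound at 11–58 × 10^-6 M.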
# Nucleic Acid [24] = assay: Binding affinity to calf thymus DNA by spectrofluorimetric titration assay; format: nucleic-acid assay; settings: Bos taurus
# Method in brief: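 Fluorescence titration at 25 °C in 0.01 M Tris, pH 7.4. Compound (9.58 × 10^-6 M) was titrated with ctDNA from 0 to 2.57 × 10^-4 M bp, excited at 384 nm, and emission recorded from 400 to 600 nm. K and n were obtained from McGhee–von Hippel fits of Scatchard data.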
# HL-60 [25] = assay: Induction of mitochondrial membrane dissipation in human HL60 cells at 5 to 25 uM incubated for 24 to 72 hrs by FACS assay; format: functional
# Method in brief: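 HL-60 cells (5 × 10^5) were treated 24, 48 or 72 h, washed in HBSS and loaded with TMRE for 20 min at 37 °C in the dark. TMRE fluorescence in FL2 was read by flow cytometry, with 1 × 10^4 gated cells per sample. Result is the percentage of cells with decreased fluorescence (dissipated MMP). Mean ± SD, n ≥ 3.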
# HL-60 [26] = assay: Induction of necrosis in human HL60 cells at 5 to 25 uM incubated for 72 hrs by AnnexinV/propidium iodide staining method; format: functional, cell-based
# Method in brief: (§2)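 HL-60 cells (1.5 × 10^5) were exposed to compound, then stained 10 min with Annexin V-FITC in HEPES/CaCl2/NaCl binding buffer. Cells were washed, briefly stained with propidium iodide and analysed by flow cytometry for apoptotic and necrotic fractions. Mean ± SD of at least three independent experiments.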
# HL-60 [27] = assay: Induction of necrosis in human HL60 cells at 5 to 25 uM incubated for 48 hrs by AnnexinV/propidium iodide staining method; format: functional, cell-based; method in brief: as §2
# Nucleic Acid [28] = assay: Binding affinity to calf thymus DNA assessed as hypochromacity at 12.8 uM by UV-visible absorption spectroscopy; settings: Bos taurus
SMILES,Drug uptake (HL-60 [1]),Activity (HL-60 [2]),Activity (HL-60 [3]),Activity (HL-60 [4]),Activity (HL-60 [5]),Activity (HL-60 [6]),Activity (HL-60 [7]),Activity (HL-60 [8]),Activity (HL-60 [9]),Activity (HL-60 [10]),Activity (HL-60 [11]),Activity (HL-60 [12]),Activity (HL-60 [13]),Activity (HL-60 [14]),Activity (HL-60 [15]),Activity (HL-60 [16]),Activity (HL-60 [17]),Activity (HL-60 [18]),Activity (HL-60 [19]),Activity (HL-60 [20]),further results
CCCCCCNC(=N)Nc1ccc2cc3ccc(NC(=N)NCCCCCC)cc3nc2c1.Cl.Cl.O,Active,3.91%,5.85%,6.51%,8.11%,11.36%,11.65%,16.37%,23.84%,27.77%,27.52%,46.58%,48.93%,65.72%,64.37%,41.77%,33.13%,57.54%,52.7%,76.71%,Activity (Nucleic Acid [21]): inactive; Activity (Nucleic Acid [22]): Active; Activity (Nucleic Acid [23]): Active; K (Nucleic Acid [24]): 1.25 ×10⁵ /M; Activity (HL-60 [25]): 70%; Activity (HL-60 [26]): Active; Activity (HL-60 [27]): Active; Activity (Nucleic Acid [28]): 42%
CCNC(=N)Nc1ccc2cc3ccc(NC(=N)NCC)cc3nc2c1.Cl.Cl.O,Active,inactive,inactive,inactive,inactive,inactive,inactive,inactive,inactive,inactive,inactive,inactive,inactive,inactive,inactive,inactive,84.97%,79.32%,80.03%,71.98%,Activity (Nucleic Acid [21]): Active; Activity (Nucleic Acid [22]): Active; Activity (Nucleic Acid [23]): Active; K (Nucleic Acid [24]): 5.26 ×10⁵ /M; Activity (HL-60 [25]): inactive; Activity (HL-60 [26]): inactive; Activity (HL-60 [27]): inactive; Activity (Nucleic Acid [28]): 23%
